Measurements as given in PMC6308033 (Molecular Metabolism, 2018).

Legend:
blood–brain barrier = conditions: cited from earlier work; for Direction and saturability of BBB transport: mouse brain, brain-to-blood and blood-to-brain
[1] = human serum; cited from earlier work
[2] = tested on: blood–brain barrier of WT and Ghsr null mice; assay: Multiple-time regression analysis of blood-to-brain influx; assay type: in vivo, mouse; conditions: for Vi, initial volume of distribution in brain (vascular binding): WT mice, whole brain, y-intercept of B/S ratio vs exposure time, mean ± SEM
Procedure, shortened: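 Male and female mice (3–6 months) were anaesthetised with 0.15 mL 40% urethane i.p. They received 1 × 10^6 cpm (~20 ng) 125I-labelled peptide plus 5 × 10^5 cpm 99mTc-albumin via jugular vein, in 0.2 mL 1% BSA/lactated Ringer's. Carotid blood was taken at 1–10 min, and serum and brain were gamma-counted. Brain/serum ratios (μL/g) were plotted against exposure time (Patlak): the slope gave Ki and the intercept gave Vi.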

[3] = tested on: brain endothelial cell (capillary vs parenchyma); assay: Capillary depletion: complete transfer across the brain endothelial cell; assay type: in vivo, mouse; conditions: 10 min after IV injection, n = 3
Procedure, shortened: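 Urethane-anaesthetised male and female mice (3–6 months) received a 0.2 mL IV injection of 1 × 10^6 cpm 125I-labelled test peptide plus 5 × 10^5 cpm 99mTc-albumin in 1% BSA/lactated Ringer's. Brain was homogenised and spun at 5400 g for 15 min at 4 °C. The capillary pellet was separated from the parenchymal supernatant, and the parenchyma was vascular-corrected using 99mTc-albumin. Ratios were (cpm/g tissue)/(cpm/μL serum).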

| Substance | Degradation of AG into DAG (blood–brain barrier; same time frame (10 min)) | Half-life [1] | Direction and saturability of BBB transport (blood–brain barrier) | Vi, initial volume of distribution in brain (vascular binding) [2] | Transport rate relative to the other three ghrelin forms ([2]; BBB transport rate in mice, hDAG vs mDAG, hAG, mAG) | Capillary/serum ratio [3] |
| --- | --- | --- | --- | --- | --- | --- |
| acyl ghrelin [AG] | not degraded into DAG | ~10 min | – | – | – | – |
| human AG [hAG] | – | – | bidirectional and saturable manner | 1.192 ± 0.57 µL/g | – | – |
| human DAG [hDAG] | – | – | – | 1.775 ± 0.81 µL/g | approximately three times faster | 1.0 ± 0.30 µL/g |
| mouse AG [mAG] | – | – | bidirectional and saturable manner | 2.847 ± 0.57 µL/g | – | – |
| mouse DAG [mDAG] | – | – | unidirectionally and in an unsaturable manner | 2.265 ± 0.75 µL/g | – | – |
